Data published in ChEMBL document CHEMBL2429787, “Sulfonyl-polyol N,N-dichloroamines with rapid, broad-spectrum antimicrobial activity” (Bioorg Med Chem Lett, 2013).
≈ marks a conversion by molar mass, not a printed value.

Legend:
[1] = system: Human adenovirus 5; test: Ratio of IC50 for Adenovirus 5 ATCC VR-1516 at pH 7 to IC50 for Adenovirus 5 ATCC VR-1516 at pH 4; format: functional
How it was run: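 Ad5 virucidal IC50 was determined in PBS (pH 7) and acetate saline buffer (pH 4) using 60 min room-temperature exposure, neutralization, A549 infection, 6-day CPE by CCK-8 and sigmoidal fit. The ratio is IC50 at pH 7 over IC50 at pH 4.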

[2] = system: Staphylococcus aureus; test: Ratio of MBC for Staphylococcus aureus ATCC 29213 at pH 7 to MBC for Staphylococcus aureus ATCC 29213 at pH 4; format: functional
How it was run: (§1)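 MBC was measured in PBS pH 7 and in acetate saline buffer pH 4 (1 h room-temperature exposure, >99.9% kill endpoint, CFU plating). The ratio is MBC at pH 7 over MBC at pH 4.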

[3] = system: Escherichia coli; test: Ratio of MBC for Escherichia coli ATCC 25922 at pH 7 to MBC for Escherichia coli ATCC 25922 at pH 4; format: functional; how it was run: as §1
[4] = system: Staphylococcus aureus; test: Bactericidal activity against Staphylococcus aureus ATCC 29213 at pH 7 after 1 hr by CLSI method; format: functional; details: ATCC 29213, 1 h
How it was run: (§2)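 MBC by modified CLSI M26-A: broth replaced with 0.9% acetate saline buffer pH 4 or PBS pH 7. Mid-log bacteria were centrifuged and resuspended in buffer, then added to serial twofold compound dilutions (final 10⁵–10⁶ CFU/mL) for 1 h at room temperature. Aliquots were plated on agar (24 h, 35 °C) and CFU counted. MBC is the lowest concentration giving >99.9% kill.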

[5] = system: Escherichia coli; test: Bactericidal activity against Escherichia coli ATCC 25922 at pH 7 after 1 hr by CLSI method; format: functional; details: ATCC 25922, 1 h; how it was run: as §2
[6] = system: Staphylococcus aureus; test: Bactericidal activity against Staphylococcus aureus ATCC 29213 at pH 4 after 1 hr by CLSI method; format: functional; details: ATCC 29213, 1 h; how it was run: as §2
[7] = system: Escherichia coli; test: Bactericidal activity against Escherichia coli ATCC 25922 at pH 4 after 1 hr by CLSI method; format: functional; details: ATCC 25922, 1 h; how it was run: as §2
[8] = system: Human adenovirus 5; test: Virucidal activity against Adenovirus 5 ATCC VR-1516 infected in human A549 cells assessed as viral cytopathic effect at pH 7 incubated for 1 hr measured after 6 days by three-fold serial dilution assay; format: functional, organism-based
How it was run: (§3)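 Virus was diluted in 20 mM PBS or 5 mM acetate saline buffer with 2.5% glycerol and mixed 1:1 with threefold compound dilutions (quadruplicate) for 60 min at room temperature. It was neutralized with 2× D-MEM/F12 plus 20% FBS for 60 min, then adsorbed 1–2 h at 37 °C onto A549 (Ad5) or Vero (HSV-1) cells. Cells were washed, grown 6 days, and CPE read by CCK-8. IC50 came from a sigmoidal fit with top fixed at 100.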

[9] = system: Human alphaherpesvirus 1; test: Virucidal activity against Herpes simplex virus (type 1 / strain F) ATCC VR-733 infected in african geen monkey Vero cells assessed as viral cytopathic effect at pH 7 incubated for 1 hr measured after 6 days by three-fold serial dilution assay; format: functional, organism-based; how it was run: as §3
[10] = system: Human adenovirus 5; test: Virucidal activity against Adenovirus 5 ATCC VR-1516 infected in human A549 cells assessed as viral cytopathic effect at pH 4 incubated for 1 hr measured after 6 days by three-fold serial dilution assay; format: functional, organism-based; how it was run: as §3
[11] = Toxicity in epiocular tissue irritancy model (unknown origin) assessed as tissue viability up to 46 mins relative to control; format: tissue-based, Eye; details: read-out: Activity
How it was run: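 EpiOcular tissue model: after exposure, tissues were rinsed in PBS and held in MTT for 3 h, then extracted overnight. Viability was read from MTT absorbance against untreated control and correlated with a Draize-type irritancy score.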

[12] = Stability of the compound in aqueous solution; format: physicochemical; details: buffer
[13] = Human mastadenovirus C, ATCC VR-1516, A549, read-out: IC50
[14] = Human alphaherpesvirus 1, Strain F ATCC VR 733, Vero, read-out: IC50

Structure (SMILES)	Ratio IC50 [1]	Ratio [2]	Ratio [3]	MBC [4]	MBC [5]	MBC [6]	MBC [7]	IC50 [8, 13]	IC50 [9, 14]	IC50 [10, 13]	IC50 ([8]; a549)	IC50 ([9]; vero)	IC50 ([10]; a549)	viability at 46 min [11]	Stability [12]
CC(C)(CCS(=O)(=O)CCO)N(Cl)Cl	3.2	16	16	16 µg/mL (≈ 60.6 µM)	8 µg/mL (≈ 30.3 µM)	1 µg/mL (≈ 3.79 µM)	0.5 µg/mL (≈ 1.89 µM)	4.5 µM	0.7 µM	1.4 µM					
CC(C)(CCS(=O)(=O)CCCO)N(Cl)Cl											ND(Unstable)	ND(Unstable)	ND(Unstable)		
CC(C)(CO)CS(=O)(=O)CCC(C)(C)N(Cl)Cl				128 µg/mL (≈ 418 µM)	64 µg/mL (≈ 209 µM)	2 µg/mL (≈ 6.53 µM)	4 µg/mL (≈ 13.1 µM)	9.6 µM	0.9 µM	1.8 µM					
CC(C)(CCS(=O)(=O)CCCCCCCCO)N(Cl)Cl				128 µg/mL (≈ 367 µM)	256 µg/mL (≈ 735 µM)			32 µM					ND(Unstable)		
CC(C)(CCS(=O)(=O)CC(O)CO)N(Cl)Cl (stereo not drawn)	10	2	8	4 µg/mL (≈ 13.6 µM)	16 µg/mL (≈ 54.4 µM)	2 µg/mL (≈ 6.8 µM)	2 µg/mL (≈ 6.8 µM)	26 µM	1.5 µM	2.7 µM				50%	
CC(C)(CCS(=O)(=O)C[C@H](O)CO)N(Cl)Cl				4 µg/mL (≈ 13.6 µM)	32 µg/mL (≈ 109 µM)	2 µg/mL (≈ 6.8 µM)	2 µg/mL (≈ 6.8 µM)	14 µM	1.2 µM	2.2 µM					
CC(C)(CCS(=O)(=O)C[C@@H](O)CO)N(Cl)Cl				4 µg/mL (≈ 13.6 µM)	32 µg/mL (≈ 109 µM)	1 µg/mL (≈ 3.4 µM)	2 µg/mL (≈ 6.8 µM)	13 µM	1 µM	2.4 µM					
CC(C)(CCS(=O)(=O)CC(O)C(O)CO)N(Cl)Cl (stereo not drawn)				32 µg/mL (≈ 98.7 µM)	128 µg/mL (≈ 395 µM)	1 µg/mL (≈ 3.08 µM)	2 µg/mL (≈ 6.17 µM)								
CC(C)(CCS(=O)(=O)C(CO)C(O)CO)N(Cl)Cl (stereo not drawn)				16 µg/mL (≈ 49.3 µM)	64 µg/mL (≈ 197 µM)	2 µg/mL (≈ 6.17 µM)	2 µg/mL (≈ 6.17 µM)	19 µM	3 µM	1.5 µM					
CC(C)(CCS(=O)(=O)CCC(O)CO)N(Cl)Cl (stereo not drawn)				16 µg/mL (≈ 51.9 µM)	64 µg/mL (≈ 208 µM)	1 µg/mL (≈ 3.24 µM)	2 µg/mL (≈ 6.49 µM)	18 µM	1.2 µM	1.4 µM					
CC(C)(CCS(=O)(=O)CCCCC(O)CO)N(Cl)Cl (stereo not drawn)											ND(Unstable)	ND(Unstable)	ND(Unstable)		
CO[C@H]1O[C@H](CS(=O)(=O)CCC(C)(C)N(Cl)Cl)[C@@H](O)[C@H](O)[C@H]1O				256 µg/mL (≈ 646 µM)	512 µg/mL (≈ 1290 µM)	8 µg/mL (≈ 20.2 µM)	8 µg/mL (≈ 20.2 µM)								
CC(=O)OCC(O)CS(=O)(=O)CCC(C)(C)N(Cl)Cl (stereo not drawn)				32 µg/mL (≈ 95.2 µM)	64 µg/mL (≈ 190 µM)	4 µg/mL (≈ 11.9 µM)	2 µg/mL (≈ 5.95 µM)								
CC(=O)OCC(CS(=O)(=O)CCC(C)(C)N(Cl)Cl)OC(C)=O (stereo not drawn)				128 µg/mL (≈ 338 µM)	128 µg/mL (≈ 338 µM)	2 µg/mL (≈ 5.29 µM)	1 µg/mL (≈ 2.64 µM)								
CC(C)(CS(=O)(=O)CCO)N(Cl)Cl						1 µg/mL (≈ 4 µM)	1 µg/mL (≈ 4 µM)			2.3 µM	ND(Unstable)	ND(Unstable)			
CN(CCO)S(=O)(=O)CCC(C)(C)N(Cl)Cl				128 µg/mL (≈ 437 µM)	64 µg/mL (≈ 218 µM)	1 µg/mL (≈ 3.41 µM)	2 µg/mL (≈ 6.82 µM)	14 µM	1.2 µM	1.5 µM					
CN(CCCO)S(=O)(=O)CCC(C)(C)N(Cl)Cl											ND(Unstable)	ND(Unstable)	ND(Unstable)		Stable
